Assay results as given in ChEMBL document CHEMBL4229372, “Synthesis and anti-mitotic activity of 2,4- or 2,6-disubstituted- and 2,4,6-trisubstituted-2H-pyrazolo[4,3-c]pyridines” (2018).
Active and inactive are the calls of the source. The rule behind the calls is not given here.

How the values were obtained:
K562 [1] = test: Growth inhibition of human K562 cells after 72 hrs by Calcein AM dye based fluorescence assay; assay type: functional; conditions: K562, 72 h
Method in brief: (§1)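 Cells in DMEM with 10% FBS at 37 °C, 5% CO2, treated in triplicate with six doses for 72 h. Calcein AM was added for 1 h and live-cell fluorescence read at 485/538 nm. GI50 was taken from dose-response curves.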

MCF7 [2] = test: Growth inhibition of human MCF7 cells after 72 hrs by Calcein AM dye based fluorescence assay; assay type: functional; conditions: MCF7, 72 h; method in brief: as §1
K562 [3] = test: Cell cycle arrest in human K562 cells assessed as accumulation at sub G1 phase at 10 uM after 24 hrs by propidium iodide staining-based flow cytometric analysis (reference value: 15%); assay type: functional
K562 [4] = test: Cell cycle arrest in human K562 cells assessed as accumulation at G1 phase at 10 uM after 24 hrs by propidium iodide staining-based flow cytometric analysis (reference value: 34.6%); assay type: functional
K562 [5] = test: Cell cycle arrest in human K562 cells assessed as accumulation at S phase at 10 uM after 24 hrs by propidium iodide staining-based flow cytometric analysis (reference value: 50.3%); assay type: functional
K562 [6] = test: Cell cycle arrest in human K562 cells assessed as accumulation at G2/M phase at 10 uM after 24 hrs by propidium iodide staining-based flow cytometric analysis (reference value: 15%); assay type: functional
MCF7 [7] = test: Cell cycle arrest in human MCF7 cells assessed as accumulation at sub G1 phase at 10 uM after 24 hrs by propidium iodide staining-based flow cytometric analysis (reference value: 7.1%); assay type: functional
Method in brief: (§2)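 MCF-7 cells in DMEM with 10% FBS and penicillin/streptomycin at 37 °C, 5% CO2. Asynchronous cells were treated 24 h, PBS-washed, trypsinized and quenched with 0.1% trypsin inhibitor. Staining used 5× citrate/IGEPAL/spermine/Tris buffer (pH 7.6) with 50 μg/mL propidium iodide. DNA content was read by 488 nm flow cytometry and cell-cycle phases modelled.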

MCF7 [8] = test: Cell cycle arrest in human MCF7 cells assessed as accumulation at G1 phase at 10 uM after 24 hrs by propidium iodide staining-based flow cytometric analysis (reference value: 60.7%); assay type: functional; method in brief: as §2
MCF7 [9] = test: Cell cycle arrest in human MCF7 cells assessed as accumulation at S phase at 10 uM after 24 hrs by propidium iodide staining-based flow cytometric analysis (reference value: 34.1%); assay type: functional; method in brief: as §2
MCF7 [10] = test: Cell cycle arrest in human MCF7 cells assessed as accumulation at G2/M phase at 10 uM after 24 hrs by propidium iodide staining-based flow cytometric analysis (reference value: 5.3%); assay type: functional; method in brief: as §2
[11] = target: Cyclin-dependent kinase 1 (Homo sapiens) (UniProt P06493); test: Inhibition of CDK1 (unknown origin)
K562 [12] = test: Cell cycle arrest in human K562 cells assessed as accumulation at G2/M phase assessed as accumulation of histone H3 phosphorylation at serine 10 residues at 40 ng/ml uM after 24 hrs by propidium iodide staining-based flow cytometric analysis (reference value: 2.2%); assay type: functional
K562 [13] = test: Cell cycle arrest in human K562 cells assessed as accumulation at sub G1 phase at 83 nM after 24 hrs by propidium iodide staining-based flow cytometric analysis (reference value: 15%); assay type: functional
K562 [14] = test: Cell cycle arrest in human K562 cells assessed as accumulation at G1 phase at 83 nM after 24 hrs by propidium iodide staining-based flow cytometric analysis (reference value: 34.6%); assay type: functional
K562 [15] = test: Cell cycle arrest in human K562 cells assessed as accumulation at S phase at 83 nM after 24 hrs by propidium iodide staining-based flow cytometric analysis (reference value: 50.3%); assay type: functional
K562 [16] = test: Cell cycle arrest in human K562 cells assessed as accumulation at G2/M phase at 83 nM after 24 hrs by propidium iodide staining-based flow cytometric analysis (reference value: 15%); assay type: functional
MCF7 [17] = test: Cell cycle arrest in human MCF7 cells assessed as accumulation at sub G1 phase at 83 nM after 24 hrs by propidium iodide staining-based flow cytometric analysis (reference value: 7.1%); assay type: functional; method in brief: as §2
MCF7 [18] = test: Cell cycle arrest in human MCF7 cells assessed as accumulation at G1 phase at 83 nM after 24 hrs by propidium iodide staining-based flow cytometric analysis (reference value: 60.7%); assay type: functional; method in brief: as §2
MCF7 [19] = test: Cell cycle arrest in human MCF7 cells assessed as accumulation at S phase at 83 nM after 24 hrs by propidium iodide staining-based flow cytometric analysis (reference value: 34.1%); assay type: functional; method in brief: as §2
MCF7 [20] = test: Cell cycle arrest in human MCF7 cells assessed as accumulation at G2/M phase at 83 nM after 24 hrs by propidium iodide staining-based flow cytometric analysis (reference value: 5.3%); assay type: functional; method in brief: as §2
K562 [21] = test: Cell cycle arrest in human K562 cells assessed as accumulation at sub G1 phase at 0.25 uM after 24 hrs by propidium iodide staining-based flow cytometric analysis (reference value: 15%); assay type: functional
K562 [22] = test: Cell cycle arrest in human K562 cells assessed as accumulation at G1 phase at 0.25 uM after 24 hrs by propidium iodide staining-based flow cytometric analysis (reference value: 34.6%); assay type: functional
K562 [23] = test: Cell cycle arrest in human K562 cells assessed as accumulation at S phase at 0.25 uM after 24 hrs by propidium iodide staining-based flow cytometric analysis (reference value: 50.3%); assay type: functional
K562 [24] = test: Cell cycle arrest in human K562 cells assessed as accumulation at G2/M phase at 0.25 uM after 24 hrs by propidium iodide staining-based flow cytometric analysis (reference value: 15%); assay type: functional
MCF7 [25] = test: Cell cycle arrest in human MCF7 cells assessed as accumulation at sub G1 phase at 0.25 uM after 24 hrs by propidium iodide staining-based flow cytometric analysis (reference value: 7.1%); assay type: functional; method in brief: as §2
MCF7 [26] = test: Cell cycle arrest in human MCF7 cells assessed as accumulation at G1 phase at 0.25 uM after 24 hrs by propidium iodide staining-based flow cytometric analysis (reference value: 60.7%); assay type: functional; method in brief: as §2
MCF7 [27] = test: Cell cycle arrest in human MCF7 cells assessed as accumulation at S phase at 0.25 uM after 24 hrs by propidium iodide staining-based flow cytometric analysis (reference value: 34.1%); assay type: functional; method in brief: as §2
MCF7 [28] = test: Cell cycle arrest in human MCF7 cells assessed as accumulation at G2/M phase at 0.25 uM after 24 hrs by propidium iodide staining-based flow cytometric analysis (reference value: 5.3%); assay type: functional; method in brief: as §2

Sequence of Cyclin-dependent kinase 1 (Homo sapiens) (P06493 whole entry, looked up): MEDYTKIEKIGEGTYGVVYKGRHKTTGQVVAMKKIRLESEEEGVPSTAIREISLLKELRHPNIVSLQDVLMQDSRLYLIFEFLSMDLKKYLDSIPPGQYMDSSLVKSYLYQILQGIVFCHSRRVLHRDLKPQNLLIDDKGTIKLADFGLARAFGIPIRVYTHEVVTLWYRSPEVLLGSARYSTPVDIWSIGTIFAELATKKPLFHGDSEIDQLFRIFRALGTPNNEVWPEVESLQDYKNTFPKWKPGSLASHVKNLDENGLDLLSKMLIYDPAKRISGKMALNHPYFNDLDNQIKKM

Cc1nc(-c2ccsc2)cc2nn(-c3ccccc3)cc12
GI50 (K562 [1]): 10 µM
GI50 (MCF7 [2]): 22.2 µM
Activity (K562 [3]): 45.7%
Activity (K562 [4]): 26.2%
Activity (K562 [5]): 29.2%
Activity (K562 [6]): 44.6%
Activity (MCF7 [7]): 22.7%
Activity (MCF7 [8]): 37.2%
Activity (MCF7 [9]): 31.2%
Activity (MCF7 [10]): 31.6%
inhibition [11]: inactive

CCCCc1cc2nn(-c3ccccc3)cc2c(C)n1
GI50 (K562 [1]): 8.5 µM
GI50 (MCF7 [2]): 11.1 µM
Activity (K562 [3]): 40.8%
Activity (K562 [4]): 28.2%
Activity (K562 [5]): 30.5%
Activity (K562 [6]): 41.4%
Activity (MCF7 [7]): 19.3%
Activity (MCF7 [8]): 48.5%
Activity (MCF7 [9]): 24%
Activity (MCF7 [10]): 27.5%
inhibition [11]: inactive

CCCCCc1cc2nn(-c3ccccc3)cc2c(C)n1
GI50 (K562 [1]): 6.9 µM
GI50 (MCF7 [2]): 17 µM
Activity (K562 [3]): 28.3%
Activity (K562 [4]): 21.8%
Activity (K562 [5]): 28.3%
Activity (K562 [6]): 49.9%
Activity (MCF7 [7]): 31.1%
Activity (MCF7 [8]): 50.2%
Activity (MCF7 [9]): 18.1%
Activity (MCF7 [10]): 31.7%
inhibition [11]: inactive

CC(C)c1nccc2nn(-c3ccccc3)cc12
GI50 (K562 [1]): > 100 µM
GI50 (MCF7 [2]): 98.8 µM
inhibition [11]: inactive

COC(=O)Nc1nc2cc(C(=O)c3cccs3)ccc2[nH]1 [NOCODAZOLE]
Activity (K562 [12]): 33.2%
Activity (K562 [13]): 49.4%
Activity (K562 [14]): 3.6%
Activity (K562 [15]): 26.8%
Activity (K562 [16]): 69.7%
Activity (MCF7 [17]): 32.1%
Activity (MCF7 [18]): 14.4%
Activity (MCF7 [19]): 49.9%
Activity (MCF7 [20]): 35.7%

Cc1nc(-c2ccccc2)cc2nn(-c3ccccc3)cc12
GI50 (K562 [1]): 6.3 µM
GI50 (MCF7 [2]): 11 µM
Activity (K562 [3]): 46.2%
Activity (K562 [4]): 13.7%
Activity (K562 [5]): 36.1%
Activity (K562 [6]): 50.2%
Activity (MCF7 [7]): 11.9%
Activity (MCF7 [8]): 65.5%
Activity (MCF7 [9]): 20.5%
Activity (MCF7 [10]): 14.1%
inhibition [11]: inactive

CCCCc1cc2nn(-c3ccccc3)cc2cn1
GI50 (K562 [1]): 6.7 µM
GI50 (MCF7 [2]): 13.3 µM
Activity (K562 [3]): 37.7%
Activity (K562 [4]): 24.8%
Activity (K562 [5]): 12.8%
Activity (K562 [6]): 62.3%
Activity (MCF7 [7]): 31.1%
Activity (MCF7 [8]): 36%
Activity (MCF7 [9]): 30.3%
Activity (MCF7 [10]): 33.7%
inhibition [11]: inactive

CCCCc1cc2nn(-c3ccccc3)cc2c(C(C)C)n1
GI50 (K562 [1]): 12.9 µM
GI50 (MCF7 [2]): 33.3 µM
Activity (K562 [3]): 47.1%
Activity (K562 [4]): 26.7%
Activity (K562 [5]): 44.2%
Activity (K562 [6]): 29%
Activity (MCF7 [7]): 7.8%
Activity (MCF7 [8]): 66.1%
Activity (MCF7 [9]): 24.5%
Activity (MCF7 [10]): 9.4%
inhibition [11]: inactive

CC(=O)c1c(C)c2cnc(Nc3ccc(N4CCNCC4)cn3)nc2n(C2CCCC2)c1=O [PALBOCICLIB]
Activity (K562 [21]): 35%
Activity (K562 [22]): 54%
Activity (K562 [23]): 30.1%
Activity (K562 [24]): 15.9%
Activity (MCF7 [25]): 7.5%
Activity (MCF7 [26]): 90%
Activity (MCF7 [27]): 5.5%
Activity (MCF7 [28]): 4.6%
